Reference: publication PMC2217059 (The Journal of General Physiology, 1997)
Several values for one entry are separate records, joined by “and”; a condition that tells them apart may be missing. Equal values may be shown once. Read-outs that look alike come from different tables or passages of the source. Blank lines part the entries; values can stand above or below the molecule they belong to.

Legend:
Na,K-ATPase [1] = settings: read-out: K diss, Na+-form (E1-form), I < 0.1 M, ref Nørby and Jensen, 1971, Hegyvary and Post, Jørgensen, 1975, Skou and Esmann, 1981; cited from earlier work
Na,K-ATPase [2] = molecular target: T1, Na,K-ATPase (Sus scrofa, UniProt P05024); experiment: Equilibrium binding of 14C-ADP to membrane-bound Na,K-ATPase; design: species or system pig; settings: for Kd: read-out: K diss for ADP-binding
Outline: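 The enzyme was membrane-bound Na,K-ATPase from pig kidney outer medulla, SDS-extracted. It was mixed on ice with water or Na+ salt in imidazole/sucrose/EDTA (pH 7.4), then with 14C-ADP (stock 40 μM) in Tris buffer (pH 6.3). NO3− and SO4 2− series used enzyme washed into buffer titrated with HNO3 or H2SO4. Final pH was 7.65–7.82 and basal I 78 mM. Samples were centrifuged at 100,000 g for 60 min at 0–2°C; bound ADP was total minus supernatant. Kdiss came from nonlinear regression with a common Bmax per series.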

[3] = system: Na,K-ATPase Asp369 substituted with Asn or Ala; settings: Asp369 substituted with uncharged Asn or Ala; ref Pedersen et al., 1996; cited from earlier work
[4] = system: Na,K-ATPase mutant Lys480Glu; settings: ref Wang and Farley, 1992; cited from earlier work
Na,K-ATPase [5] = molecular target: T1, Na,K-ATPase; experiment: Na,K-ATPase activity; type: biochemical, pig
[6] = I around 0.1 M, cited from earlier work
Na,K-ATPase [7] = molecular target: T1, Na,K-ATPase; settings: cited from earlier work
Na,K-ATPase [8] = molecular target: T1, Na,K-ATPase; experiment: Effect of NO3− on ADP-binding, competitive model of Fig. 4; design: species or system pig; settings: line through (0,1); I 78–228 mM and constant I 178 mM
Outline: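 ADP-binding affinities for pig kidney membrane Na,K-ATPase were determined by centrifugation binding at 0–2°C. Kdiss/KA was plotted against [NO3−] for the NaNO3 series (I 78–228 mM). […] A line through (0,1) was fitted, and KN for ENO3 was taken as the reciprocal slope.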

Na,K-ATPase [9] = molecular target: T1, Na,K-ATPase; experiment: K+-dependent p-nitrophenylphosphatase; type: biochemical, pig
Outline: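 K+-pNPPase was assayed at 37°C, pH 7.4, in 30 mM histidine/HCl with 10 pmol enzyme·ml−1, 20 mM MgCl2, K+ salts and 10 mM Na2pNPP (basal I ~90 mM). Substrate-dependence runs varied Na2pNPP at 0.05–0.4 M KCl. After 3 min, reactions were stopped with ice-cold TCA (final 5%) and p-nitrophenol was measured. Blanks were reagent blanks without enzyme. Results are the mean of two to four experiments.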

[10] = system: H+-translocating Mg-ATPases from tissues of higher plants; settings: ref Sze, 1985, Jacoby, 1987, Blumwald et al.; cited from earlier work

SMILES: Nc1ncnc2c1ncn2[C@@H]1O[C@H](COP(=O)(O)OP(=O)(O)OP(=O)(O)O)[C@@H](O)[C@H]1O [ATP]
increase in affinity for ATP at the high-affinity site [3]: 20–30 fold
reduction of affinity for ATP [4]: ~10 fold
change of K m for ATP with increasing I (Na,K-ATPase [5]; 20 mM KCl, [Mgtot] = [ATP] + 1 mM, 0.16–0.75 M NaCl, 37°C, pH 7.4): slight decrease

SMILES: O=C(O)CN(CCN(CC(=O)O)CC(=O)O)CC(=O)O [H2EDTA^2−]
pKa ([6]; ref Kortüm et al., 1961): 6.5

SMILES: [K+] [K^+]
K 0.5 for K+, chosen for the model (Na,K-ATPase [7]; K+-pNPPase model with Na+/K+ competition, ref Beaugé et al., 1984): 2 mM

SMILES: O=[N+]([O-])O [NO3 ^−]
slope of K diss/K A versus [NO3−] (Na,K-ATPase [8]): 0.0309 ± 0.0006 mM⁻¹ and 0.031 mM⁻¹
specific anion effect on K+-pNPPase activity (Na,K-ATPase [9]; KNO3 compared with KCl, 10 mM Na2pNPP, also 25 mM pNPP): does not have any special effect
K 0.5 of inhibition [10]: 10 to 50 mM

SMILES: NC(CO)(CO)CO [TrisH^+]
pKa ([6]; ref Perrin, 1965): 8.8

SMILES: c1c[nH]cn1 [imidazoleH^+]
pKa ([6]; ref Perrin, 1965): 7.5

More lines, main results first:

decrease of apparent affinity for ADP with salt (Na,K-ATPase [2]; 0–0.5 M NaCl, Na2SO4, NaNO3, 0.1 M Na-acetate, NaSCN, NaClO4): up to 30 times
Bmax of ADP-binding (Na,K-ATPase [2]; Exp. A2, NaCl series, [Cl−] 119 mM, I 178 mM): 1.20 ± 0.01 µM
Bmax of ADP-binding (Na,K-ATPase [2]; Exp. A3, NaCl series, [Cl−] 219 mM, I 278 mM): 1.20 ± 0.02 µM
Bmax of ADP-binding (Na,K-ATPase [2]; Exp. A4, NaCl series, [Cl−] 319 mM, I 378 mM): 1.13 ± 0.11 µM
Bmax of ADP-binding (Na,K-ATPase [2]; Exp. A5, NaCl series, [Cl−] 394 mM, I 453 mM): 1.29 ± 0.09 µM
Bmax of ADP-binding (Na,K-ATPase [2]; Exp. A6, NaCl series, [Cl−] 469 mM, I 528 mM): 1.20 ± 0.11 µM
Bmax of ADP-binding (Na,K-ATPase [2]; Exp. A7, NaCl series, [Cl−] 519 mM, I 578 mM): 0.98 ± 0.09 µM
Bmax of ADP-binding (Na,K-ATPase [2]; Exp. B1, Na2SO4 series, [SO4 2−] 6 mM, I 78 mM): 1.70 ± 0.04 µM
Bmax of ADP-binding (Na,K-ATPase [2]; Exp. B2, Na2SO4 series, [SO4 2−] 6 mM, I 78 mM): 1.73 ± 0.02 µM
Bmax of ADP-binding (Na,K-ATPase [2]; Exp. B3, Na2SO4 series, [SO4 2−] 36 mM, I 168 mM): 1.71 ± 0.02 µM
Bmax of ADP-binding (Na,K-ATPase [2]; Exp. B4, Na2SO4 series, [SO4 2−] 66 mM, I 258 mM): 1.77 ± 0.03 µM
Bmax of ADP-binding (Na,K-ATPase [2]; Exp. B5, Na2SO4 series, [SO4 2−] 96 mM, I 348 mM): 1.72 ± 0.06 µM
Bmax of ADP-binding (Na,K-ATPase [2]; Exp. B6, Na2SO4 series, [SO4 2−] 126 mM, I 438 mM): 1.96 ± 0.10 µM
Bmax of ADP-binding (Na,K-ATPase [2]; Exp. B7, Na2SO4 series, [SO4 2−] 156 mM, I 528 mM): 1.77 ± 0.08 µM
Bmax of ADP-binding (Na,K-ATPase [2]; Exp. C1, NaNO3 series, [NO3−] 19 mM, I 78 mM): 1.80 ± 0.02 µM
Bmax of ADP-binding (Na,K-ATPase [2]; Exp. C2, NaNO3 series, [NO3−] 24 mM, I 83 mM): 1.83 ± 0.03 µM
Bmax of ADP-binding (Na,K-ATPase [2]; Exp. C3, NaNO3 series, [NO3−] 49 mM, I 108 mM): 1.80 ± 0.03 µM
Bmax of ADP-binding (Na,K-ATPase [2]; Exp. C4, NaNO3 series, [NO3−] 79 mM, I 138 mM): 1.84 ± 0.04 µM
Bmax of ADP-binding (Na,K-ATPase [2]; Exp. C5, NaNO3 series, [NO3−] 79 mM, I 138 mM): 1.84 ± 0.01 µM
Bmax of ADP-binding (Na,K-ATPase [2]; Exp. C6, NaNO3 series, [NO3−] 109 mM, I 168 mM): 1.78 ± 0.06 µM
Bmax of ADP-binding (Na,K-ATPase [2]; Exp. C7, NaNO3 series, [NO3−] 139 mM, I 198 mM): 1.80 ± 0.06 µM
Bmax of ADP-binding (Na,K-ATPase [2]; Exp. C8, NaNO3 series, [NO3−] 169 mM, I 228 mM): 1.82 ± 0.08 µM
Kd (Na,K-ATPase [2]; 19 mM Cl− + 100 mM Na+ salt of ClO4−, I 178 mM): 38.6 ± 0.7 µM
Kd (Na,K-ATPase [2]; 19 mM Cl− + 100 mM Na+ salt of NO3−, I 178 mM): 3.24 ± 0.05 µM
Kd (Na,K-ATPase [2]; 19 mM Cl− + 100 mM Na+ salt of SCN−, I 178 mM): 18.3 ± 0.2 µM
Kd (Na,K-ATPase [2]; 19 mM Cl− + 100 mM Na-acetate, I 178 mM): 0.635 ± 0.004 µM
Kd (Na,K-ATPase [2]; 19 mM Cl− + 100 mM NaCl (Cl−), I 178 mM): 0.64 ± 0.007 µM
SMILES: Nc1ncnc2c1ncn2[C@@H]1O[C@H](COP(=O)(O)OP(=O)(O)O)[C@@H](O)[C@H]1O [ADP]
Kd (Na,K-ATPase [1]): < 1 µM

inhibitory effect on Na,K-ATPase activity, less than that of NaCl (Na,K-ATPase [5]; activity plotted versus I, 20 mM KCl, 3 mM ATP, 4 mM MgCl2): 10–30%
SMILES: O=S(=O)([O-])[O-].[Na+].[Na+] [Na2SO4]

effect on Na,K-ATPase activity compared with NaCl (Na,K-ATPase [5]; up to 800 mM, not shown): the same results as with NaCl
SMILES: CC(=O)[O-].[Na+] [Na-acetate]

K 0.5 for pNPP (Na,K-ATPase [9]; 0.125 M ClO4−): ~5.5 mM
K 0.5 for pNPP (Na,K-ATPase [9]; 0.125 M Cl−): about 4.5 mM
K m for pNPP (Na,K-ATPase [9]; highest values reached with increasing [KCl] (0.05–0.6 M KCl), 37°C, pH 7.4): 10–12 mM
SMILES: O=[N+]([O-])c1ccc(OP(=O)(O)O)cc1 [pNPP, p-nitrophenylphosphate]
K m for pNPP (Na,K-ATPase [7]; low ionic strength, ref Skou, 1974, Campos et al., 1988, Fig. 9 in this paper): 2–3 mM
